Where only a bound is given, the exact number is not on record here.

Broadly, the Ki is a dissociation constant, usually derived from enzyme kinetics or from competition with a known ligand. As a reminder, the IC50 is the point on the concentration scale where inhibition reaches its midpoint.

For series [1], the target named is T1, Oxysterol-binding protein 1 (Homo sapiens, UniProt P22059).
T1 sequence (P22059 whole entry): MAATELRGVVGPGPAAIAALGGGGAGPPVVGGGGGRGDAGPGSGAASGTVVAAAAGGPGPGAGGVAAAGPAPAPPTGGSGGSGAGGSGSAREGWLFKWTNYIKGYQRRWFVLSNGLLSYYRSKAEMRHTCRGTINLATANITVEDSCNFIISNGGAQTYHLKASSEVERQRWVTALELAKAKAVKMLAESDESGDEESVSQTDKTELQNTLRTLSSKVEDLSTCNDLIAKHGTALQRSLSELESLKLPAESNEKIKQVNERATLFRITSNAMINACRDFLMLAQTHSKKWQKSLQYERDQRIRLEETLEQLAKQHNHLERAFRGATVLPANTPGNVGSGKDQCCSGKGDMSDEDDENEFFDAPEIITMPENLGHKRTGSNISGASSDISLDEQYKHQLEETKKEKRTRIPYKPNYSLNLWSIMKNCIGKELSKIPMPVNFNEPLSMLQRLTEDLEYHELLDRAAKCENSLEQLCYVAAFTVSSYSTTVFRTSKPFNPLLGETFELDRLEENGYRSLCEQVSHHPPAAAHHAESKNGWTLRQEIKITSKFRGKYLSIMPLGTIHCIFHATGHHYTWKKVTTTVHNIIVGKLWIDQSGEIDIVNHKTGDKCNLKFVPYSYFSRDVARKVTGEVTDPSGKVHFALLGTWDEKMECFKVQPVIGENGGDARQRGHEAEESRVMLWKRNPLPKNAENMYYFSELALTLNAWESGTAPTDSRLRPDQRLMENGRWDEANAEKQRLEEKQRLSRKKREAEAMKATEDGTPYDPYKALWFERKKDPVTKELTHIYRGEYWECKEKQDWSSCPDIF
As to the kind of experiment: Inhibition of human C-terminal 6-His tagged OSBP ORD domain (401 to 807 residues) expressed in baculovirus-infected Sf9 cells assessed as reduction in DHE transfer from liposome (Le mimicking ER) to liposome (Lg mimicking golgi) with compound by FRET assay. A digest of the protocol:
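Purified human OSBP ORD (401-807, C-terminal 6×His) from baculovirus-infected Sf9 cells, used in a DHE sterol transfer fluorescence assay. Signal corrected for compound fluorescence. Kinetics fitted linearly or by ΔF = ΔFmax(1 − e^−kt) to give apparent k, which was plotted against compound concentration. Ki from a quadratic (tight binders) or hyperbolic equation, three independent experiments.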

Series [2] concerns U-87 MG. Kind of series: Antiproliferative activity against human U-87 MG cells assessed as inhibition of cell proliferation incubated for 72 hrs by CellTiter-Glo luminescent assay. It counts as functional, cell-based, U-87MG ATCC. The gist of the method:
(§1)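 A549 in RPMI 1640 and U-87MG in DMEM, each with 10% FCS and 1% glutamine, at 37 °C and 5% CO₂. Cells seeded at 3000/well, dosed the next day, treated 72 h. Viability read by CellTiter-Glo luminescence with DMSO-treated cells set to 100%. IC50 taken from survival curves over three independent experiments.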

Series [3] deals with A549. Kind of series: Antiproliferative activity against human A549 cells assessed as inhibition of cell proliferation incubated for 72 hrs by CellTiter-Glo luminescent assay. It counts as functional, cell-based. The note with it: A549, 72 h. The gist of the method:
as §1

Series [4] in a line: Metabolic stability in mouse liver microsomes assessed as compound remaining at 2.5 uM and measured after 45 mins in absence of NADPH by LC-MS/MS analysis. The note with it: read-out: Stability. It counts as ADME, Microsome. In general terms: Microsomes from liver hold many membrane-bound enzymes, among them those of drug oxidation.
Series [5] can be described thus: Metabolic stability in mouse liver microsomes assessed as compound remaining at 2.5 uM and measured after 45 mins in presence of NADPH by LC-MS/MS analysis. It counts as ADME, Microsome. The note with it: read-out: Stability.
Series [6] can be described thus: Metabolic stability in mouse plasma assessed as compound remaining at 5 uM and measured after 120 mins by UPLC-MS/MS analysis. The note with it: read-out: Stability. It counts as ADME, cell-free. A digest of the protocol: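 Male mouse plasma at 37 °C with compound added from a 5 µM solution […]. Sampled at 0, 15, 30, 45, 60 and 120 min, quenched with acetonitrile and read by LC-MS/MS (MRM) in duplicate. Procaine positive control. Remaining % and t1/2 derived from MRM area relative to t = 0.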

Series [7] can be described thus: Metabolic stability in mouse liver microsomes assessed as intrinsic clearance at 2.5 uM and measured upto 45 mins in presence of NADPH by LC-MS/MS analysis. It counts as ADME, Microsome. The note with it: read-out: CLH.

`COc1cc(/C=C/c2cc(O)c3c(c2)OC(C)(C)CC3)cc2c1O[C@]1(C)C[C@@H](O)[C@@H](OC=O)C(C)(C)[C@H]1C2`: in series [1], the Ki is 829 nM. Further, the figures for the IC50 in series [2] and in series [3] were 500 nM and 2150 nM, respectively.

In the case of `COc1cc(/C=C/c2cc(O)c(CC=C(C)C)c(O)c2)cc2c1O[C@]1(C)CC[C@@H](O)C(C)(C)[C@H]1C2` [SCHWEINFURTHIN F], the Ki in series [1] came out at 6 nM. For the same compound, the IC50 in series [2] is 98 nM; in series [3], 605 nM.

Regarding `CC1(C)CCc2c(O)cc(CCc3cc(O)c4c(c3)C[C@@H]3C(C)(C)[C@H](OC=O)CC[C@@]3(C)O4)cc2O1`, the Ki in series [1] was 3220 nM. In addition, the IC50 in series [2] is 67 nM; in series [3] it was 3040 nM.

For the compound `C#CCOc1cc(/C=C/c2cc(O)c(CC=C(C)C)c(O)c2)cc2c1O[C@]1(C)CC[C@@H](O)C(C)(C)[C@H]1C2`, in series [1], the Ki worked out at 43 nM. The values for the IC50 in series [2] and in series [3] were 286 nM and 3900 nM, respectively.

Take `CC1(C)CCc2c(O)cc(/C=C/c3cc(O)c4c(c3)C[C@@H]3C(C)(C)[C@H](O)CC[C@@]3(C)O4)cc2O1`: in series [1], the Ki was less than 1 nM. For the same compound, the IC50 amounted to 9.4 nM in series [2] and 647 nM in series [3]. The remaining at 0.75 h, 2.5 µM in series [4] came out at 100%; in series [5], 48.6%. The remaining at 2 h, 5 µM in series [6] amounted to 100%. Also, the microsomal CLint at 2.5 µM in series [7] is 32 µL/min/mg.

Consider `COc1cc(/C=C/c2cc(O)c(CC=C(C)C)c(O)c2)cc2c1O[C@@]1(C)[C@H](C2)C(C)(C)[C@H](O)C[C@@H]1O`, for which, in series [1], the Ki came out at 254 nM. Also, the IC50 in series [2] was determined as 510 nM; in series [3], 1120 nM.

As to `COc1cc(CCc2cc(O)c3c(c2)OC(C)(C)CC3)cc2c1O[C@]1(C)CC[C@@H](O)C(C)(C)[C@H]1C2`, in series [1], the inhibitory constant (Ki) was 46 nM. For the same compound, the half-inhibitory concentration (IC50) is 3850 nM in series [2] and more than 10000 nM in series [3].

As to `COc1cc(CCc2cc(O)c3c(c2)OC(C)(C)CC3)cc2c1O[C@]1(C)CC[C@@H](OC=O)C(C)(C)[C@H]1C2`, the Ki in series [1] was determined as 3700 nM. Further, the IC50 was 1480 nM in series [2] and more than 10000 nM in series [3].

As to `COc1cc(/C=C/c2cc(O)c(CC=C(C)C)c(O)c2)cc2c1O[C@]1(C)C[C@@H](O)[C@@H](O)C(C)(C)[C@H]1C2` [SCHWEINFURTHIN E], the Ki in series [1] is less than 1 nM. Also, the IC50 in series [2] came to 22 nM; in series [3] it was 397 nM.

Regarding `COc1cc(/C=C/c2cc(O)c3c(c2)OC(C)(C)CC3)cc2c1O[C@]1(C)CC[C@@H](O)C(C)(C)[C@H]1C2`, in series [1], the Ki amounted to 64 nM. For the same compound, the 50% inhibitory concentration (IC50) was 478 nM in series [2] and 2530 nM in series [3].

Regarding `COc1cc(/C=C/c2cc(O)c3c(c2)OC(C)(C)C(O)C3)cc2c1O[C@]1(C)C[C@@H](O)[C@@H](O)C(C)(C)[C@H]1C2` (stereo partly specified) [SCHWEINFURTHIN H], the Ki in series [1] turned out to be 401 nM. Also, the IC50 in series [2] was 656 nM; in series [3], 1790 nM.

As for `C=CCc1c(/C=C/c2cc(O)c(CC=C(C)C)c(O)c2)cc2c(c1O)O[C@]1(C)CC[C@@H](O)C(C)(C)[C@H]1C2`, the Ki in series [1] turned out to be 119 nM. Also, the IC50 in series [2] came to 457 nM; in series [3], 2860 nM.

In the case of `C=CCOc1cc(/C=C/c2cc(O)c(CC=C(C)C)c(O)c2)cc2c1O[C@]1(C)CC[C@@H](O)C(C)(C)[C@H]1C2`, the Ki in series [1] amounted to 31 nM. Further, the half-maximal inhibitory concentration (IC50) was 420 nM in series [2] and 5000 nM in series [3].

Consider `COc1cc(/C=C/c2cc(O)c3c(c2)OC(C)(C)CC3)cc2c1O[C@]1(C)C[C@@H](O)[C@@H](O)C(C)(C)[C@H]1C2`, for which the Ki in series [1] was 16 nM. The IC50 in series [2] is 336 nM; in series [3], 1100 nM.

On to `COc1cc(/C=C/c2cc(O)c3c(c2)OC(C)(C)CC3)cc2c1O[C@]1(C)CC[C@@H](OC=O)C(C)(C)[C@H]1C2`, for which the Ki in series [1] worked out at 523 nM. Further, the IC50 in series [2] amounted to 380 nM; in series [3], 2420 nM.

Consider `CC1(C)CCc2c(O)cc(CCc3cc(O)c4c(c3)C[C@@H]3C(C)(C)[C@H](O)CC[C@@]3(C)O4)cc2O1`, for which, in series [1], the Ki is less than 1 nM. The IC50 in series [2] stood at 77 nM; in series [3], 3910 nM.

For the compound `CC(C)=CCc1c(O)cc(/C=C/c2cc(O)c3c(c2)C[C@@H]2C(C)(C)[C@H](O)[C@H](O)C[C@@]2(C)O3)cc1O` [VEDELIANIN], in series [1], the Ki is less than 1 nM. Moreover, the half-inhibitory concentration (IC50) in series [2] was found to be 15 nM; in series [3], 966 nM.

On to `CC(C)=CCc1c(O)cc(/C=C/c2cc3c(c4c2C=CCO4)O[C@]2(C)CC[C@@H](O)C(C)(C)[C@H]2C3)cc1O`, for which the Ki in series [1] stood at 37 nM. Besides, the IC50 was 481 nM in series [2] and more than 10000 nM in series [3].

With `CC(C)=CCC/C(C)=C/Cc1cc(/C=C/c2cc(O)c(CC=C(C)C)c(O)c2)cc(O)c1O` [MAPPAIN], in series [1], the Ki amounted to 3000 nM. In addition, the half-inhibitory concentration (IC50) was 7000 nM in series [2] and more than 10000 nM in series [3].
